Measured values as given in ChEMBL document CHEMBL3576783, “Synthesis and evaluation of 1,2,4-triazolo[1,5-a]pyrimidines as antibacterial agents against Enterococcus faecium” (J Med Chem, 2015).
In brackets after ≈: the same amount, converted by molar mass.

Key:
[1] = tested on: Enterococcus faecium; assay: microbe, parasite or virus in culture; settings: NCTC 7171
[2] = tested on: Enterococcus faecium; assay: Antibacterial activity against copper, erythromycin, teracycline-resistant and vancomycin and teicoplanin-sensitive Enterococcus faecium ATCC BAA2127 assessed as bacterial growth inhibition after 16-20 hrs by broth microdilution method; assay type: functional
Summary of the method: (§1)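 CLSI broth microdilution in cation-adjusted Mueller Hinton II broth, triplicate. Cultures grown to OD600 about 0.60-0.80, diluted 100-fold; final inoculum 5×10^5 CFU/mL. Compounds from 5 mg/mL DMSO stock diluted in medium, final 2% (v/v) DMSO plus 0.25% (v/v) glacial acetic acid. Incubated 35 °C, 16-20 h, then MIC read.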

[3] = tested on: Enterococcus faecium; assay: Antibacterial activity against vancomycin-susceptible Enterococcus faecium 119-39A assessed as bacterial growth inhibition after 16-20 hrs by broth microdilution method; assay type: functional
Summary of the method: as §1

[4] = tested on: Liver; assay: Half life in human liver S9 at 10 uM after 60 mins by UPLC analysis; assay type: ADME, subcellular, Liver S9 fraction; settings: s9, 1 h
Summary of the method: (§2)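 Pooled human liver S9 (1 mg/mL) with 1 mM NADPH and 10 μM compound in sodium phosphate buffer (0.20 M phosphate, 0.15 M NaCl, pH 7.4), 37 °C for 60 min. Six time points quenched in acetonitrile with internal standard, analysed by UPLC-MRM. Half-life taken from first-order rate constant; CLint scaled with 45 mg protein/g liver and 20 g liver/kg. Run in duplicate.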

[5] = Apparent intrinsic clearance in human liver S9 at 10 uM after 60 mins by UPLC analysis; assay type: ADME, subcellular, Liver S9 fraction; settings: read-out: CLH(app)
Summary of the method: as §2

[6] = Induction of hemolysis in RBC (unknown origin) at 64 ug/ml; settings: erythrocytes
[7] = tested on: Enterococcus faecium; assay: Antibacterial activity against vancomycin and teicoplanin-resistant Enterococcus faecium ATCC 700221 isolated from human faeces assessed as bacterial growth inhibition after 16-20 hrs by broth microdilution method; assay type: functional; settings: ATCC 700221, Feces
Summary of the method: as §1, with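 “Broth” for “CLSI broth”, “broth, run to CLSI method,” for “broth,”, “Cells” for “Cultures”, “~0.60-0.80,” for “about 0.60-0.80,”, “stocks” for “stock”, “°C for” for “°C,”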

Structure (SMILES): COc1ccc(CSc2nc3n(n2)C(c2ccc(N(C)C)cc2)C(C(N)=O)=C(C)N3)cc1 (stereo not drawn)
- MIC [1]: > 128 µg/mL

Structure (SMILES): CC1=C(C(N)=O)C(c2cccs2)n2ncnc2N1 (stereo not drawn)
- MIC [1]: > 128 µg/mL

Structure (SMILES): CC1=C(C(N)=O)C(c2ccc(F)cc2)n2nc(SCc3ccccc3)nc2N1 (stereo not drawn)
- MIC [1]: 128 µg/mL (≈ 324 µM)

Structure (SMILES): CC1=C(C(N)=O)C(c2ccccc2C(F)(F)F)n2nc(SCc3ccccc3)nc2N1 (stereo not drawn)
- MIC [1]: > 128 µg/mL

Structure (SMILES): CC1=C(C(N)=O)C(c2ccc(O)cc2)n2nc(SCc3ccccc3)nc2N1 (stereo not drawn)
- MIC [1]: > 128 µg/mL

Structure (SMILES): CC1=C(C(N)=O)C(C2CCCCC2)n2nc(SCc3ccccc3)nc2N1 (stereo not drawn)
- MIC [1]: > 128 µg/mL

Structure (SMILES): COc1ccc(C2C(C(N)=O)=C(C)Nc3nc(SCc4ccccc4)nn32)cc1 (stereo not drawn)
- MIC [1]: > 128 µg/mL

Structure (SMILES): CC1=C(C(N)=O)C(c2ccc[nH]2)n2nc(SCc3ccccc3)nc2N1 (stereo not drawn)
- MIC [1]: > 128 µg/mL

Structure (SMILES): CCSc1ccc(C2C(C(N)=O)=C(C)Nc3nc(SCc4ccccc4)nn32)cc1 (stereo not drawn)
- MIC [2]: 16 µg/mL (≈ 36.6 µM)
- MIC [3]: 8 µg/mL (≈ 18.3 µM)
- t1/2 [4]: > 1 h
- CLint scaled at 10 µM [5]: < 10.4 mL/min/kg
- Activity [6]: 46%
- MIC [1]: 4 µg/mL (≈ 9.14 µM)

Structure (SMILES): CC1=C(C(N)=O)C(c2cccc(OC(F)(F)F)c2)n2nc(SCc3ccccc3)nc2N1 (stereo not drawn)
- MIC [1]: 16 µg/mL (≈ 34.7 µM)

Structure (SMILES): CC1=C(C(N)=O)C(c2ccncc2)n2nc(SCc3ccccc3)nc2N1 (stereo not drawn)
- MIC [1]: > 128 µg/mL

Structure (SMILES): CC1=C(C(=O)Nc2ccc(C)cc2C)C(c2ccc(Cl)cc2)n2nc(C(=O)OC(C)C)nc2N1 (stereo not drawn)
- MIC [1]: 16 µg/mL (≈ 33.3 µM)

Structure (SMILES): CCN(CC)c1ccc(C2C(C(N)=O)=C(C)Nc3nc(SCc4ccccc4)nn32)cc1 (stereo not drawn)
- MIC [1]: 8 µg/mL (≈ 17.8 µM)

Structure (SMILES): COC(=O)c1ccc(CSc2nc3n(n2)C(c2ccc(N(C)C)cc2)C(C(N)=O)=C(C)N3)cc1 (stereo not drawn)
- MIC [1]: > 128 µg/mL

Structure (SMILES): CNC(=O)C1=C(C)Nc2nc(SCc3ccccc3)nn2C1c1ccc(N(C)C)cc1 (stereo not drawn)
- MIC [1]: 8 µg/mL (≈ 18.4 µM)

Structure (SMILES): CC1=C(C(N)=O)C(c2ccc(C(F)(F)F)cc2)n2nc(SCc3ccccc3)nc2N1 (stereo not drawn)
- MIC [1]: 8 µg/mL (≈ 18 µM)

Structure (SMILES): CC1=C(C(N)=O)C(c2ccc(C(=O)O)cc2)n2nc(SCCNC(=O)OCc3ccccc3)nc2N1 (stereo not drawn)
- MIC [1]: > 128 µg/mL

Structure (SMILES): CC1=C(C(N)=O)C(c2ccc(C#N)cc2)n2nc(SCc3ccccc3)nc2N1 (stereo not drawn)
- MIC [1]: 16 µg/mL (≈ 39.8 µM)

Structure (SMILES): CSc1nc2n(n1)C(c1ccc(N(C)C)cc1)C(C(N)=O)=C(C)N2 (stereo not drawn)
- MIC [1]: > 128 µg/mL

Structure (SMILES): CC1=C(C(N)=O)C(c2ccc(N(C)C)cc2)n2ncnc2N1 (stereo not drawn)
- MIC [1]: > 128 µg/mL

Structure (SMILES): CCc1ccc(C2C(C(=O)Nc3ccccc3OC)=C(C)Nc3nc(SCc4ccccc4)nn32)cc1 (stereo not drawn)
- MIC [1]: > 128 µg/mL

Structure (SMILES): CC1=C(C(=O)Nc2ccc(C)cc2C)C(c2ccc(C)cc2)n2nc(SCc3cccc(C)c3)nc2N1 (stereo not drawn)
- MIC [1]: > 128 µg/mL

Structure (SMILES): CCOc1ccccc1C1C2=C(CCCC2=O)Nc2nc(SCc3ccc(C(=O)O)cc3)nn21 (stereo not drawn)
- MIC [1]: > 128 µg/mL

Structure (SMILES): COC(=O)c1nc2n(n1)C(c1ccc(N(C)C)cc1)C(C(N)=O)=C(C)N2 (stereo not drawn)
- MIC [1]: > 128 µg/mL

Structure (SMILES): CC1=C(C(N)=O)C(c2ccc(N(C)C)cc2)n2nc(Sc3ccccn3)nc2N1 (stereo not drawn)
- MIC [1]: > 128 µg/mL

Structure (SMILES): CCOC(=O)c1nc2n(n1)C(c1ccc(N(C)C)cc1)C(C(N)=O)=C(C)N2 (stereo not drawn)
- MIC [1]: > 128 µg/mL

Structure (SMILES): CCc1ccc(C2C(C(=O)Nc3ccccc3C)=C(C)Nc3nc(SCc4cccc(OC)c4)nn32)cc1 (stereo not drawn)
- MIC [1]: > 128 µg/mL

Structure (SMILES): CCc1ccc(C2C(C(=O)Nc3ccccc3)=C(C)Nc3nc(SCc4cccc(OC)c4)nn32)cc1 (stereo not drawn)
- MIC [1]: > 128 µg/mL

Structure (SMILES): CC1=C(C(N)=O)C(c2ccsc2)n2nc(SCc3ccccc3)nc2N1 (stereo not drawn)
- MIC [1]: > 128 µg/mL

Structure (SMILES): CC1=C(C(N)=O)C(c2cccnc2)n2nc(SCc3ccccc3)nc2N1 (stereo not drawn)
- MIC [1]: > 128 µg/mL

Structure (SMILES): CC1=C(C(=O)Nc2ccccc2C)C(c2ccc(C)cc2)n2nc(SCc3cccc(C)c3)nc2N1 (stereo not drawn)
- MIC [1]: > 128 µg/mL

Structure (SMILES): CCc1ccc(C2C(C(N)=O)=C(C)Nc3nc(SCc4ccccc4)nn32)cc1 (stereo not drawn)
- MIC [1]: 8 µg/mL (≈ 19.7 µM)

Structure (SMILES): CC1=C(C(N)=O)C(c2ccc(N(C)C)cc2)n2nc(SCc3ccc([N+](=O)[O-])cc3)nc2N1 (stereo not drawn)
- MIC [2]: 32 µg/mL (≈ 68.7 µM)
- MIC [3]: 16 µg/mL (≈ 34.4 µM)
- MIC [7]: 8 µg/mL (≈ 17.2 µM)
- t1/2 [4]: > 1 h
- CLint scaled at 10 µM [5]: < 10.4 mL/min/kg
- Activity [6]: 23%
- MBC [1]: 16 µg/mL (≈ 34.4 µM)
- MIC [1]: 4 µg/mL (≈ 8.59 µM)

Structure (SMILES): CC1=C(C(N)=O)C(c2ccc(C)cc2)n2nc(SCc3ccccc3)nc2N1 (stereo not drawn)
- MIC [1]: > 128 µg/mL

Structure (SMILES): CC1=C(C(N)=O)C(c2ccco2)n2nc(SCc3ccccc3)nc2N1 (stereo not drawn)
- MIC [1]: > 128 µg/mL

Structure (SMILES): CSc1ccc(C2C(C(N)=O)=C(C)Nc3nc(SCc4ccccc4)nn32)cc1 (stereo not drawn)
- MIC [1]: > 128 µg/mL

Structure (SMILES): CCc1cccc(C2C(C(N)=O)=C(C)Nc3nc(SCc4ccccc4)nn32)c1 (stereo not drawn)
- MIC [1]: 16 µg/mL (≈ 39.5 µM)

Structure (SMILES): CC1=C(C(=O)Nc2ccccc2)C(c2ccc(N(C)C)cc2)n2nc(SCc3ccccc3)nc2N1 (stereo not drawn)
- MIC [1]: 8 µg/mL (≈ 16.1 µM)

Structure (SMILES): CC(=O)Nc1ccc(C2C(C(N)=O)=C(C)Nc3nc(SCc4ccccc4)nn32)cc1 (stereo not drawn)
- MIC [1]: 128 µg/mL (≈ 295 µM)

Structure (SMILES): COc1ccc(C2C(C(N)=O)=C(C)Nc3nc(SCc4ccccc4)nn32)cc1O (stereo not drawn)
- MIC [1]: > 128 µg/mL

Structure (SMILES): CCOC(=O)CSc1nc2n(n1)C(c1ccc(N(C)C)cc1)C(C(N)=O)=C(C)N2 (stereo not drawn)
- MIC [1]: > 128 µg/mL
